From ChEMBL document CHEMBL1153955, “Indolylarylsulfones bearing natural and unnatural amino acids. Discovery of potent inhibitors of HIV-1 non-nucleoside wild type and resistant mutant strains reverse transcriptase and coxsackie B4 virus” (J Med Chem, 2009)

Columns and labels:
Felid alphaherpesvirus 1 = experiment: Antiviral activity against Feline herpesvirus in feline […] cells assessed as inhibition of virus-induced cytopathicity; format: functional, organism-based
Feline coronavirus = experiment: Antiviral activity against Feline coronavirus in feline […] cells assessed as inhibition of virus-induced cytopathicity; format: functional, organism-based; settings: Alphacoronavirus 1
Influenza A virus [1] = experiment: Antiviral activity against influenza H1N1 virus in MDCK cells assessed as reduction of virus-induced cytopathicity by MTS method; format: functional, organism-based; settings: Influenza A virus, H1N1, MDCK
[2] = tested on: Mammalian orthoreovirus 1; experiment: Antiviral activity against Reovirus 1 in african green monkey Vero cells assessed as protection against virus-induced cytopathicity; format: functional, organism-based; settings: Mammalian orthoreovirus 1, Vero
How it was run: (§1)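 Confluent cell monolayers inoculated with 100 CCID₅₀ virus. After 1-2 h adsorption, residual virus removed and cultures incubated with varying compound concentrations. Cytopathicity scored once it reached completion in untreated infected controls. EC₅₀ = dose reducing virus-induced cytopathogenicity by 50%.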

Influenza A virus [3] = experiment: Antiviral activity against influenza H1N1 virus in MDCK cells assessed as reduction of virus-induced cytopathicity by visual cytopathic effect scoring method; format: functional, organism-based
Influenza A virus H3N2 [4] = experiment: Antiviral activity against influenza H3N2 virus in MDCK cells assessed as reduction of virus-induced cytopathicity by visual cytopathic effect scoring method; format: functional, organism-based
[5] = tested on: Vesicular stomatitis virus; experiment: Antiviral activity against VSV in human HEL cells assessed as protection against virus-induced cytopathicity; format: functional, organism-based
[6] = Antiproliferative activity against human Molt4/C8 cells after 3 days; format: cell-based; settings: MOLT-4, 72 h
How it was run: (§2)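 Cells seeded at 5 × 10⁴ to 7.5 × 10⁴ cells/200 µL with or without serial compound dilutions; incubated at 37 °C for 2 days (L1210) or 3 days (Molt4/C8, CEM). Cell numbers counted with a Coulter counter. CC₅₀ = concentration reducing proliferation by 50% versus untreated controls, read from plots of cell number (% of control) against concentration. Means of at least two independent experiments.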

Coxsackievirus B4 [7] = experiment: Antiviral activity against Coxsackievirus B4 in african green monkey Vero cells assessed as protection against virus-induced cytopathicity; format: functional, organism-based; settings: Enterovirus B; how it was run: as §1
CCRF-CEM = experiment: Antiproliferative activity against human CEM cells after 3 days; format: cell-based; settings: 72 h; how it was run: as §2
Human respirovirus 3 = experiment: Antiviral activity against Parainfluenza virus type 3 in african green monkey Vero cells assessed as protection against virus-induced cytopathicity; format: functional, organism-based; settings: Human respirovirus 3, Vero; how it was run: as §1
[8] = Cytotoxicity against MDCK cells by MTS assay; format: cell-based, Canis lupus familiaris; settings: dog
[9] = Cytotoxicity against feline CRFK cells by MTS assay; format: cell-based, Felis catus; settings: cat
Influenza B virus [10] = experiment: Antiviral activity against influenza B virus in MDCK cells assessed as reduction of virus-induced cytopathicity by visual cytopathic effect scoring method; format: functional, organism-based
[11] = molecular target: Human immunodeficiency virus type 1 reverse transcriptase (Human immunodeficiency virus 1, UniProt Q72547, Y181I); experiment: Inhibition of HIV1 reverse transcriptase p66/p51 Y181I mutant
How it was run: (§3)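 Substrate was 0.5 µg poly(rA)/oligo(dT) 10:1 (0.3 µM 3′-OH ends) with 10 µM [³H]dTTP, at 37 °C. Acid-precipitable radioactivity was counted on GF/C filters after TCA washes.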

[12] = tested on: Human immunodeficiency virus 1; experiment: Antiviral activity against HIV1 3B in human CEM cells assessed as protection against virus-induced cytopathicity after 4 days; format: functional, organism-based; settings: Human immunodeficiency virus 1, 3B, CCRF-CEM, 96 h
How it was run: (§4)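 CEM cells (~3 × 10⁵ cells/mL) infected with ~100 CCID₅₀ per mL of HIV-1 (IIIB) or HIV-2 (ROD), then seeded into wells containing compound dilutions. After 4 days at 37 °C, syncytium (giant cell) formation was examined microscopically. EC₅₀ = concentration protecting CEM cells from HIV cytopathicity by 50%.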

[13] = molecular target: Human immunodeficiency virus type 1 reverse transcriptase (Human immunodeficiency virus 1, UniProt Q72547); experiment: Inhibition of HIV1 reverse transcriptase p66/p51
Vaccinia virus = experiment: Antiviral activity against Vaccinia virus Lederle in human HEL cells assessed as protection against virus-induced cytopathicity; format: functional, organism-based; settings: Orthopoxvirus vaccinia
[14] = Cytotoxicity against african green monkey Vero cells assessed as drug level causing microscopically detectable alteration of normal cell morphology after 3 days; format: cell-based; settings: chlorocebus sabaeus
How it was run: (§5)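 Serial compound dilutions added to confluent HeLa or Vero monolayers. MCC = minimum concentration causing microscopically detectable alteration of cell morphology after 3 days of incubation.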

Human alphaherpesvirus 1 [15] = experiment: Antiviral activity against HSV1 KOS in human HEL cells assessed as protection against virus-induced cytopathicity; format: functional, organism-based; settings: Human alphaherpesvirus 1, KOS
[16] = molecular target: Human immunodeficiency virus type 1 reverse transcriptase (Human immunodeficiency virus 1, UniProt Q72547, K103N); experiment: Inhibition of HIV1 reverse transcriptase p66/p51 K103N mutant; how it was run: as §3
L1210 = experiment: Antiproliferative activity against mouse L1210 cells after 2 days; format: cell-based; settings: L1210, 48 h; how it was run: as §2
[17] = tested on: Human immunodeficiency virus 2; experiment: Antiviral activity against HIV2 ROD in human CEM cells assessed as protection against virus-induced cytopathicity after 4 days; format: functional, organism-based; settings: Human immunodeficiency virus 2, ROD, CCRF-CEM, 96 h; how it was run: as §4
Human alphaherpesvirus 2 = experiment: Antiviral activity against HSV2 G in human HEL cells assessed as protection against virus-induced cytopathicity; format: functional, organism-based; settings: Human alphaherpesvirus 2, strain G; how it was run: as §1
Punta Toro virus = experiment: Antiviral activity against Punta Toro virus in african green monkey Vero cells assessed as protection against virus-induced cytopathicity; format: functional, organism-based; how it was run: as §1
[18] = Cytotoxicity against human HeLa cells assessed as drug level causing microscopically detectable alteration of normal cell morphology after 3 days; format: cell-based; how it was run: as §5
Influenza A virus H3N2 [19] = experiment: Antiviral activity against influenza H3N2 virus in MDCK cells assessed as reduction of virus-induced cytopathicity by MTS method; format: functional, organism-based
Sindbis virus = experiment: Antiviral activity against Sindbis virus in african green monkey Vero cells assessed as protection against virus-induced cytopathicity; format: functional, organism-based; how it was run: as §1
Human alphaherpesvirus 1 [20] = experiment: Antiviral activity against thymidine kinase deficient and acyclovir resistant HSV1 KOS in human HEL cells assessed as protection against virus-induced cytopathicity; format: functional, organism-based; settings: Human alphaherpesvirus 1, KOS
[21] = tested on: Respiratory syncytial virus; experiment: Antiviral activity against RSV Long in human HeLa cells assessed as protection against virus-induced cytopathicity; format: functional, organism-based; how it was run: as §1
[22] = molecular target: Human immunodeficiency virus type 1 reverse transcriptase (Human immunodeficiency virus 1, UniProt Q72547, L100I); experiment: Inhibition of HIV1 reverse transcriptase p66/p51 L100I mutant; how it was run: as §3
[23] = tested on: Vesicular stomatitis virus; experiment: Antiviral activity against VSV in human HeLa cells assessed as protection against virus-induced cytopathicity; format: functional, organism-based
Influenza B virus [24] = experiment: Antiviral activity against influenza B virus in MDCK cells assessed as reduction of virus-induced cytopathicity by MTS method; format: functional, organism-based
[25] = Cytotoxicity against human HEL cells assessed as drug level causing microscopically detectable alteration of normal cell morphology after 3 days; format: cell-based
Coxsackievirus B4 [26] = experiment: Antiviral activity against Coxsackievirus B4 in human HeLa cells assessed as protection against virus-induced cytopathicity; format: functional, organism-based; settings: Enterovirus B; how it was run: as §1
[27] = Cytotoxicity against MDCK cells assessed as drug level causing microscopically detectable alteration of normal cell morphology; format: cell-based, Canis lupus familiaris; settings: dog

In the case of `Cc1cc(C)cc(S(=O)(=O)c2c(C(=O)NCCS(N)(=O)=O)[nH]c3ccc(Cl)c(F)c23)c1`, the EC50 (Felid alphaherpesvirus 1) is reported as > 20 µM, the EC50 (Feline coronavirus) is reported as > 20 µM and the EC50 (Influenza A virus [1]) is reported as > 4 µM. For the same compound, the EC50 [2] was > 20 µM, the EC50 (Influenza A virus [3]) was > 4 µM and the EC50 (Influenza A virus H3N2 [4]) was > 4 µM. The EC50 [5] was > 20 µM, the IC50 [6] was 36 µM and the EC50 (Coxsackievirus B4 [7]) was > 20 µM. For the same compound, the IC50 (CCRF-CEM) was 31 µM, the EC50 (Human respirovirus 3) was > 20 µM and the CC50 [8] was 7.4 µM. For the same compound, the CC50 [9] was 34.6 µM, the EC50 (Influenza B virus [10]) was > 4 µM and the IC50 [11] was “ND(Insoluble)”. For the same compound, the EC50 [12] was 0.0023 µM, the IC50 [13] was “ND(Insoluble)” and the EC50 (Vaccinia virus) was > 20 µM. For the same compound, the MCC at 72 h [14] was 100 µM, the EC50 (Human alphaherpesvirus 1 [15]) was > 20 µM and the IC50 [16] was “ND(Insoluble)”. The IC50 (L1210) was 42 µM, the EC50 [17] was > 10 µM and the EC50 (Human alphaherpesvirus 2) was > 20 µM. For the same compound, the EC50 (Punta Toro virus) was > 20 µM, the MCC at 72 h [18] was 100 µM and the EC50 (Influenza A virus H3N2 [19]) was > 4 µM. The EC50 (Sindbis virus) was > 20 µM, the EC50 (Human alphaherpesvirus 1 [20]) was > 20 µM and the EC50 [21] was 20 µM. For the same compound, the IC50 [22] was “ND(Insoluble)”, the EC50 [23] was > 20 µM and the EC50 (Influenza B virus [24]) was > 4 µM. It also gave an MCC at 72 h [25] of 100 µM, an EC50 (Coxsackievirus B4 [26]) of 7 µM and an MCC [27] of 20 µM.
With `Cc1cc(C)cc(S(=O)(=O)c2c(C(=O)NC(C)CS(N)(=O)=O)[nH]c3ccc(Br)cc23)c1` (stereo not drawn) the EC50 (Felid alphaherpesvirus 1) was > 20 µM, the EC50 (Feline coronavirus) was > 20 µM and the EC50 (Influenza A virus [1]) was > 800 µM. For the same compound, the EC50 [2] was > 20 µM, the EC50 (Influenza A virus [3]) was > 800 µM and the EC50 (Influenza A virus H3N2 [4]) was > 800 µM. For the same compound, the EC50 [5] was > 4 µM, the IC50 [6] was 9.3 µM and the EC50 (Coxsackievirus B4 [7]) was 16 µM. For the same compound, the IC50 (CCRF-CEM) was 12 µM, the EC50 (Human respirovirus 3) was > 20 µM and the CC50 [8] was 1.9 µM. The CC50 [9] was 53 µM, the EC50 (Influenza B virus [10]) was > 800 µM and the IC50 ([11]; read-out: IC50) was 8.55 µM. The EC50 [12] was 0.0023 µM, the IC50 ([13]; read-out: IC50) was 0.003 µM and the EC50 (Vaccinia virus) was > 4 µM. For the same compound, the MCC at 72 h [14] was ≥ 20 µM, the EC50 (Human alphaherpesvirus 1 [15]) was > 4 µM and the IC50 ([16]; read-out: IC50) was 1.33 µM. The IC50 (L1210) was 11 µM, the EC50 [17] was > 10 µM and the EC50 (Human alphaherpesvirus 2) was > 4 µM. The EC50 (Punta Toro virus) was > 20 µM, the MCC at 72 h [18] was 20 µM and the EC50 (Influenza A virus H3N2 [19]) was > 800 µM. The EC50 (Sindbis virus) was > 20 µM, the EC50 (Human alphaherpesvirus 1 [20]) was > 4 µM and the EC50 [21] was ≥ 4 µM. For the same compound, the IC50 ([22]; read-out: IC50) was 0.125 µM, the EC50 [23] was > 4 µM and the EC50 (Influenza B virus [24]) was > 800 µM. For the same compound, the MCC at 72 h [25] was 20 µM, the EC50 (Coxsackievirus B4 [26]) was 3 µM and the MCC [27] was 4 µM.
In the case of `Cc1cc(C)cc(S(=O)(=O)c2c(C(=O)NCCS(N)(=O)=O)[nH]c3ccc([N+](=O)[O-])cc23)c1`, the EC50 (Felid alphaherpesvirus 1) is reported as > 100 µM, the EC50 (Feline coronavirus) is reported as > 100 µM and the EC50 (Influenza A virus [1]) is reported as > 4 µM. The EC50 [2] was > 20 µM, the EC50 (Influenza A virus [3]) was > 4 µM and the EC50 (Influenza A virus H3N2 [4]) was > 4 µM. The EC50 [5] was > 4 µM, the IC50 [6] was 244 µM and the EC50 (Coxsackievirus B4 [7]) was > 20 µM. For the same compound, the IC50 (CCRF-CEM) was 200 µM, the EC50 (Human respirovirus 3) was > 20 µM and the CC50 [8] was 32.7 µM. For the same compound, the CC50 [9] was > 100 µM, the EC50 (Influenza B virus [10]) was > 4 µM and the IC50 ([11]; read-out: IC50) was > 40 µM. For the same compound, the EC50 [12] was 0.0027 µM, the IC50 ([13]; read-out: IC50) was 0.061 µM and the EC50 (Vaccinia virus) was > 4 µM. For the same compound, the MCC at 72 h [14] was 100 µM, the EC50 (Human alphaherpesvirus 1 [15]) was > 4 µM and the IC50 ([16]; read-out: IC50) was 0.787 µM. The IC50 (L1210) was 408 µM, the EC50 [17] was > 10 µM and the EC50 (Human alphaherpesvirus 2) was > 4 µM. The EC50 (Punta Toro virus) was > 20 µM, the MCC at 72 h [18] was ≥ 100 µM and the EC50 (Influenza A virus H3N2 [19]) was > 4 µM. For the same compound, the EC50 (Sindbis virus) was > 20 µM, the EC50 (Human alphaherpesvirus 1 [20]) was > 4 µM and the EC50 [21] was 20 µM. The IC50 ([22]; read-out: IC50) was 0.388 µM, the EC50 [23] was ≥ 100 µM and the EC50 (Influenza B virus [24]) was > 4 µM. The MCC at 72 h [25] was 20 µM, the EC50 (Coxsackievirus B4 [26]) was ≥ 20 µM and the MCC [27] was 20 µM.
